SKN-1 block: inhibitors of C. elegans SKN-1 | C. elegans VP596 Pgst-4::GFP/RFP ratio, acrylamide-induced, 24 h | inhibition, % at 21.8 µM | actives 0.49% (n = 360,000);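 active = interference check ratio from 0.5 to 1.5 plus GFP to RFP signal ratio inhibition reaching or exceeding a fixed threshold, cut at about 30% in these data, passing the limit was not always enough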
SUMO1-SIM PPI: modulators of human SUMO1-mediated protein-protein interactions; actives 0.33% (n = 360,000); inhibition, % at 20 µM; AID 602429; SUMO1 binding to a labelled peptide, TR-FRET, 1 h; P63165; in the data active = inhibition above about 37%
MT1-MMP act inh: MT1-MMP (human) activation inhibition | HT1080 RFP-PRO-GFP cells, GFP/RFP ratio fluorescence, overnight; percent of plate control window, DMSO zero | AID 651647 | actives 0.061% (n = 360,000) | GFP/RFP ratio change, % at 20 µM;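 active = GFP/RFP ratio change of at least 30% with cell ATP level not reduced by more than half and red fluorescence within 50% of control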
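Test system: HT1080 cells expressing an RFP-PRO-GFP fluorescent reporter construct / Compound dosing: single-point 20 µM compound, 1% DMSO / Schedule: cells overnight before dosing, compound overnight, 37 °C, 5% CO2 / Evaluation: GFP/RFP fluorescence ratio / Control set: DMSO and RFP-L50D-GFP cell wells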
CSN inh: blocks human CSN-mediated cullin deneddylation. Q92905. Purified CSN, SCF-Nedd8-OG deneddylation, fluorescence polarization. inhibition, % at 12.5 µM. actives 0.38% (n = 360,000);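 active = pattern-corrected inhibition above about 35%, with an unprinted fluorescence ratio check between 0.5 and 1.5, limit read from the data, passing the limit was not always enough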;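 also: 0% = enzyme with substrate and 100% = substrate without enzyme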
Target sequence (Q92905 whole entry, looked up, one chain of several): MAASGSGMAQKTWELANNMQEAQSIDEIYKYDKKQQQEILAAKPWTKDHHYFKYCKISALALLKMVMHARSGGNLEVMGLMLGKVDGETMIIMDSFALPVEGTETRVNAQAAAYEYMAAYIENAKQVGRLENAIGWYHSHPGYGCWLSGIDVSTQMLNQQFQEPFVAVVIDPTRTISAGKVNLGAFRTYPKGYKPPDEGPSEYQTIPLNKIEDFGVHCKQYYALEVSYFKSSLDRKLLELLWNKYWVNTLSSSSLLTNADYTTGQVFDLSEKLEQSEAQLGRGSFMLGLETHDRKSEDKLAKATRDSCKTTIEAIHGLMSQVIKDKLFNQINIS
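Schedule: reaction 90 min, room temperature / Assay system: HEK293T-derived human Csn5 enzyme / Input: Csn5 at 0.24 nM final / Measure: inhibition of Csn5 cleavage, % / Control set: substrate-only high control, full reaction low control / Technique: fluorescence polarization of the substrate / Buffer or medium: Tris/NaCl/DTT buffer, pH 7.5 / Reagent: SCFSkp2-Nedd8OG substrate at 10 nM final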
Rpn11 inh: Rpn11 (human) deubiquitinase inhibition; human 26S proteasome, Ub4-pepOG fluorescence polarization; 20S core pre-blocked with epoxomicin; inhibition, % at 20 µM; AID 588493; actives 0.59% (n = 360,000); O00487;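 active = inhibition at 20 µM, scaled to each plate's controls, above about 33%, limit read from the data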
Target sequence (O00487 whole entry, looked up): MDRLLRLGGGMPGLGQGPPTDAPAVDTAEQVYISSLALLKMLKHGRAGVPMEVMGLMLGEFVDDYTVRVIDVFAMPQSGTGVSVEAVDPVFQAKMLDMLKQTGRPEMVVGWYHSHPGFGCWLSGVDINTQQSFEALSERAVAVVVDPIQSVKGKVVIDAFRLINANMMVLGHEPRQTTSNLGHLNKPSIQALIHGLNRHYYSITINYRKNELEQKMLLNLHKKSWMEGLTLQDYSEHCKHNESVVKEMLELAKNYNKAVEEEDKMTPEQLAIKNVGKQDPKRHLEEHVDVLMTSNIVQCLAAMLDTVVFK
DNMT1 inh: DNMT1 (human) enzyme inhibition | inhibition (reported as % activation of signal), % at 10 µM | AID 588458 | P26358 | DNMT1 molecular beacon, Hinp1I cleavage, fluorescence | actives 0.83% (n = 360,000); in the data active = inhibition above about 50%
Numbers without * were called inactive; · = no result shown. Rows were chosen to be rich in hits. Some 2.3% of all compounds tested hit in one or more screens of this group.

SMILES	SKN-1 block	SUMO1-SIM PPI	MT1-MMP act inh	CSN inh	Rpn11 inh	DNMT1 inh
CC(C)(C)NC(=O)C(c1ccnc2ccccc12)n1c(=O)c(-c2cc3ccccc3[nH]2)nc2ccccc21 (stereo unspecified)	-0.8	-6.5	-16.4	7.6	·	·
CC(C(=O)N1CCN(C)CC1)N1C(=O)c2ccccc2C1=O (stereo unspecified)	36.1*	-4.9	4.1	-9.2	-4.4	-1.6
c1ccc(-c2cc3nccc(-c4ccccn4)n3n2)cc1	39.3*	-10.2	-0.7	3.7	1.4	-0.8
COP(=O)(OC)c1nc(-c2cccc3ccccc23)oc1NCc1ccccc1	9.3	-4.4	-3.9	84.9*	1.4	-2.8
COC(=O)c1ccc(Nc2cc(C)nc(-c3ccccc3O)n2)cc1	21.9	58.8*	-0.4	1.6	-2.1	3.5
COC(=O)c1cccc(Nc2nc(-c3ccncc3)nc3ccccc23)c1	3.2	60.6*	-1.2	3.1	3.0	-6.3
Cc1cc2nc(CO)[nH]c2cc1C	8.7	-1.7	0.5	1.4	-0.1	2.2
Cc1ccc(S(=O)(=O)N2C[C@H]3[C@H]4C(=O)N(c5ccccc5)C(=O)[C@H]4CC(=O)[C@H]3[C@@H]2c2ccccc2F)cc1	5.5	6.3	3.3	111.0*	5.6	-0.8
COc1ccc(Nc2c(-c3ccc(F)cc3)nc3nc(C)cc(C)n23)cc1	5.3	1.1	3.6	-3.0	·	·
CCCC#Cc1ccc2c(c1)O[C@@H](CN(C)Cc1ccc3c(c1)OCO3)[C@H](C)CN([C@@H](C)CO)S2(=O)=O	5.6	1.0	-11.5	4.1	-2.2	-4.9
O=C(COC(=O)Cc1c(Cl)cccc1Cl)Nc1ccc2[nH]c(=O)[nH]c2c1	-5.2	54.5*	3.1	-1.9	-0.2	0.2
Cc1ccc(S(=O)(=O)N2[C@H](CC(=O)c3ccc(Cl)c(Cl)c3)OC[C@@H]2C)cc1	1.1	-6.7	5.0	0.1	·	·
CCOC(=O)C1(C)CCN1C(=O)c1cccc(Cl)c1 (stereo unspecified)	12.4	0.3	-1.0	-2.3	-4.8	-1.1
COc1ccccc1-c1cccc(-c2nc(C(=O)Nc3nccs3)cc3c2[C@H](CCO)N(C(C)=O)C3)c1	2.0	-0.4	7.8	3.9	·	·
Clc1ncc(CSc2ccccc2)s1	39.1*	-2.6	0.4	0.3	-1.3	0.1
CC(/C=N/N1CCN(Cc2ccccc2)CC1)=C\c1ccccc1	62.2*	-5.3	-0.9	-3.8	0.3	-0.9
O=[N+]([O-])c1ccc(Nc2ccccc2)c2nonc12	35.1*	-90.2	-34.6	15.1	32.9	-9.8
O=c1cc(-c2ccc(O)c(O)c2)oc2c1ccc1ccccc12	3.8	75.2*	-5.8	9.4	-5.2	0.6
Cc1cccc(-c2cnc(C(O)Cc3ccccc3)[nH]2)c1 (stereo unspecified)	7.9	-0.1	3.5	-3.4	3.6	1.0
N#Cc1cc2cc(Cl)ccc2[nH]c1=O	7.6	-17.8	3.0	-9.6	·	·
CCc1nc2ccc(C(=O)Nc3cccc(OCC(=O)N(C)C)c3)cn2c1N(C=O)Cc1ccc(OC)cc1	-1.2	-8.9	0.4	0.7	1.1	0.5
O=[N+]([O-])c1cccc(/C=C/c2ccccn2)c1	35.8*	-35.5	0.2	1.0	-0.3	2.1
COc1ccc(N2C(=O)[C@@H]3[C@H](C2=O)[C@H](C(C)=O)N2c4ccccc4C=C[C@@H]32)cc1	-1.2	-14.0	-43.2	4.4	9.4	-19.7
CCCn1nc2cc(C(=O)NCc3ccc(OC(F)(F)F)cc3)ccc2c1OCC	62.0*	-9.5	6.9	-6.0	-9.4	-2.4
CN(C)CCN1C(=O)c2cccc3cc([N+](=O)[O-])cc(c23)C1=O	-7.2	1.5	-51.7	-7.6	-59.2	69.1*
SMILES	SKN-1 block	SUMO1-SIM PPI	MT1-MMP act inh	CSN inh	Rpn11 inh	DNMT1 inh
O=C1CN(C(=O)c2ccc(Br)o2)C(c2ccccc2)c2cc(Br)ccc2N1 (stereo unspecified)	58.9*	-0.4	-29.0	0.4	1.4	-5.2
CCSC1=N/C(=C\c2ccc(-c3ccccc3[N+](=O)[O-])o2)C(=O)S1	-5.6	-0.8	-19.6	-46.9	-141.8	-2.7
CCN(CC)CCN(Cc1cc2cc3c(cc2[nH]c1=O)OCO3)C(=S)NCc1ccco1	-3.6	3.2	-1.1	35.1*	5.5	-3.6
O=[N+]([O-])c1ccccc1N/N=C\c1ccccc1Cl	10.9	-2.6	5.4	2.3	-5.2	2.3
Cc1cc(C)cc(C(=O)O/N=C(\N)c2ccc(Br)cc2)c1	-20.6	-0.6	7.9	1.9	-3.4	-2.5
O=C(Nc1ccc(F)cc1)C(c1cc2ccccc2o1)N1CCN(c2ccncc2)CC1 (stereo unspecified)	9.5	-10.4	1.8	-5.7	·	·
CC(OC(=O)CC(C)c1ccccc1)C(=O)Nc1ccc(Cl)cn1 (stereo unspecified)	-2.5	4.5	-2.7	43.2*	-0.9	-0.4
Cc1ccccc1C(=O)NC(CC(C)C)C(=O)OCc1cc(=O)n2cc(Br)ccc2n1 (stereo unspecified)	-9.6	-19.4	1.4	-7.2	-7.0	25.5
CCCc1nn2c(=O)cc(COc3ccc(NC(=O)c4ccco4)cc3)nc2s1	8.0	66.0*	2.4	3.3	9.5	-1.6
Cc1nnc(N2CCC(C(=O)N3CCCCC3)CC2)c2nn(-c3ccc(Cl)cc3)c(C)c12	-8.4	-6.6	0.5	2.6	-4.1	0.7
O=C(Nc1nc2ccccc2s1)c1ccc2sc([C@H]3C[C@H](O)[C@@H](CO)O3)nc2c1	-8.6	6.8	4.3	5.5	0.5	-1.0
CCOC(=O)c1c(C)nc2sc3c(=O)n(-c4ccc(C)cc4)cnc3c2c1-c1ccc(OC)cc1	1.3	40.4*	1.4	-1.5	-2.3	9.2
O=C(N/N=C/c1ccc([N+](=O)[O-])cc1)c1cc2ccccc2o1	-1.8	5.8	5.4	4.8	1.4	6.0
C=CCC[C@H](Cc1ccc(F)cc1)C(=O)OC[C@@H](C)NC(=O)[C@@H](CC=C)CC(=O)N[C@H](CO)Cc1ccccc1	-12.2	-1.6	-3.5	3.4	2.9	1.3
O=[N+]([O-])c1ccc(N2CCN(Cc3ccccc3)CC2)c2c1no[n+]2[O-]	3.6	-57.8	-179.8	-6.4	-33.7	1.8
C/C(N)=C(/C#N)C(=O)COC(=O)C1CCC(C(C)(C)C)CC1 (stereo unspecified)	-2.1	-1.4	0.0	116.8*	2.6	5.4
CCn1c2ccccc2c2cc(/C=N/NC(=O)c3ccccc3C)ccc21	4.1	2.5	-1.0	-0.5	1.4	-2.8
Cc1cccc(C)c1OCC(O)CN(Cc1ccccc1O)C1CCCCC1 (stereo unspecified)	37.4*	1.7	-20.2	3.8	-2.1	3.4
CCOC(=O)c1ccc(NC(=O)C2CC(O)CN2S(=O)(=O)c2ccc(C)cc2)cc1 (stereo unspecified)	-10.5	42.5*	0.6	0.2	0.6	1.8
N/C(=N\OC(=O)COc1ccc(Cl)cc1Cl)c1ccncc1	47.9*	-1.3	2.9	5.6	-4.4	3.8
CCCC[C@@H]1CC2=C(C(=O)OC(C)(C)O2)[C@@H](c2ccc(Cl)cc2)O1	-12.2	4.5	0.3	1.1	·	·
CN(C)CCNC(=O)c1cccc2nc3c(ccc4ccccc43)nc12	14.8	-47.2	4.6	-4.8	-18.6	61.0*
O=c1oc2ccccc2c2oc3cc(O)c(O)cc3c12	-6.9	-21.6	-0.5	13.4	0.6	26.7
